# Experimental data as given in ChEMBL document CHEMBL1817575, “Extended targeting potential and improved synthesis of Microcin C analogs as antibacterials” (Bioorg Med Chem, 2011).
# Calls of active or inactive are those of the source. The calls are words filed in the database; no cut-off is given here. Residues, ends and D or L forms follow the SMILES beside them. *: point of attachment. X7 = CC[C@H](C)[C@H](N*)C(=O)NS(=O)(=O)OC[C@H]1O[C@@H](n2cnc3c(N)ncnc32)[C@H](O)[C@@H]1O; NHTrityl = c1ccc(C(N*)(c2ccccc2)c2ccccc2)cc1; Pbf = Cc1c(C)c(S(=O)(=O)*)c(C)c2c1OC(C)(C)C2; tBu = CC(C)(C)*; For = O=C*
# Columns and labels:
# Escherichia coli [1] = assay: Antibacterial activity against Escherichia coli Ara-Yej (BW39758) at <= 0.63 uM after 8 hrs; format: functional, organism-based
# Procedure, shortened: (§1)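 Overnight LB cultures were regrown in fresh LB, with or without 5 mM L-arabinose, to OD600 0.1. Compounds were serially titrated in 96-well plates in LB with or without 5 mM L-arabinose, and cells were added. Plates were incubated at 37 °C, and growth inhibition was read as OD600 after 8 h.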
# Escherichia coli [2] = assay: Antibacterial activity against yej or pepA,B,N-genes disrupted Escherichia coli after 8 hrs; format: functional, organism-based; procedure, shortened: as §1
smiles,measurement,setting,value
CC[C@H](C)[C@H](NC(=O)[C@H](C)NC(=O)[C@H](CC(=O)NC(c1ccccc1)(c1ccccc1)c1ccccc1)NC(=O)CNC(=O)[C@@H](NC(=O)[C@H](CCCNC(=N)NS(=O)(=O)c1c(C)c(C)c2c(c1C)CC(C)(C)O2)NC(=O)[C@H](CCSC)NC=O)[C@@H](C)OC(C)(C)C)C(=O)NS(=O)(=O)OC[C@H]1O[C@@H](n2cnc3c(N)ncnc32)[C@H](O)[C@@H]1O (For-MR(Pbf)T(tBu)GD(NHTrityl)A-X7),Activity,Escherichia coli [1],Active
same,Activity,Escherichia coli [2],inactive
